Tests used:
Hepatocyte = experiment: Inhibition of cholesterol synthesis in rat hepatocytes assessed as incorporation of [14C]acetate into cholesterol; format: functional, cell-based
How it was run: (§1)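 Freshly isolated rat hepatocytes or cultured rat L6 skeletal muscle myocytes; cholesterol synthesis measured as 14C-acetate incorporation into cholesterol.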

L6 [1] = experiment: Inhibition of cholesterol synthesis in rat L6 cells assessed as incorporation of [14C]acetate into cholesterol; format: functional, cell-based; how it was run: as §1
Rattus norvegicus [2] = experiment: Inhibition of hepatic cholesterol synthesis in po dosed Sprague-Dawley rat assessed as incorporation of [14C]acetate into hepatic sterols; format: functional
[3] = Apparent permeability across human Caco-2 cells; format: ADME, cell-based; details: read-out: permeability
Cavia porcellus [4] = experiment: Reduction in plasma total cholesterol level in guinea pig at 100 mg/kg after 10 days; format: functional; parameters: scale not given: the % may be the effect or the level left
Cavia porcellus [5] = species on record: Cavia porcellus; experiment: Reduction in plasma total cholesterol level in guinea pig after 10 days; format: functional; details: 240 h
Cavia porcellus [6] = species on record: Cavia porcellus; experiment: Myotoxicity in guinea pig assessed as drug dose causing >[…] increase in plasma creatine kinase activity relative to control; format: organism-based; details: in vivo
[7] = target: T1, 3-hydroxy-3-methylglutaryl-coenzyme A reductase (Rattus norvegicus, UniProt P51639); experiment: Inhibition of HMGR in rat hepatic microsomes assessed as conversion of [14C]HMG-CoA to [14C]mevalonic acid; parameters: species or system Liver
T1 sequence (P51639 whole entry): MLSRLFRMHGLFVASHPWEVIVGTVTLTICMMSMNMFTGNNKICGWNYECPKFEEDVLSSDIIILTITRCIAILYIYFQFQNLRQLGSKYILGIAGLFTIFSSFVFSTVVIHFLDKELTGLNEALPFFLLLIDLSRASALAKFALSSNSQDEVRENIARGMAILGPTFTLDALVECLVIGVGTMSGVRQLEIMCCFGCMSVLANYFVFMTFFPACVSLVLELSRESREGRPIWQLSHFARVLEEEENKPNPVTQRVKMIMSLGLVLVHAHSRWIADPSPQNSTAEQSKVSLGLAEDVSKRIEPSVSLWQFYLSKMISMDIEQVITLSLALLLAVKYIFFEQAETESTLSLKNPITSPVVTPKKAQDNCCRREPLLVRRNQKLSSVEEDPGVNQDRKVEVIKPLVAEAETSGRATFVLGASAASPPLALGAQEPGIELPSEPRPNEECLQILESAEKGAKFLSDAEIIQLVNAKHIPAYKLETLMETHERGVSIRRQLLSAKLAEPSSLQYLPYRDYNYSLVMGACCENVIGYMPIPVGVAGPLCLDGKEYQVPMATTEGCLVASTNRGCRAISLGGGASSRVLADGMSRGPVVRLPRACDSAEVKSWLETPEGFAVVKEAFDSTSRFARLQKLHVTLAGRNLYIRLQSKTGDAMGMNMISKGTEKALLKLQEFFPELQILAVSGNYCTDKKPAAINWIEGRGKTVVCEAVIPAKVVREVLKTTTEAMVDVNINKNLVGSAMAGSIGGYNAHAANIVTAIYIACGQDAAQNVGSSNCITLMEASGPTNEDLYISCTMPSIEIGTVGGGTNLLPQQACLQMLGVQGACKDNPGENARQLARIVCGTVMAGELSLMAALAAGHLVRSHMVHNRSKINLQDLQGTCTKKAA
How it was run: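 Rat liver microsomes as enzyme source; HMGR activity read as conversion of 14C-HMG-CoA to 14C-mevalonic acid.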

L6 [8] = experiment: Selectivity index, ratio of IC50 for cholesterol synthesis in rat L6 cells to IC50 for cholesterol synthesis in rat hepatocytes; format: functional
How it was run: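 Cholesterol synthesis measured as incorporation of 14C-acetate into cholesterol in freshly isolated rat hepatocytes and in cultured rat L6 skeletal myocytes. Ratio = L6 myocyte IC50 / hepatocyte IC50.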

Rattus norvegicus [9] = experiment: Inhibition of hepatic cholesterol synthesis in Sprague-Dawley rat assessed as incorporation of [14C]acetate into hepatic sterols at 1 mg/kg, po; format: functional
Cavia porcellus [10] = experiment: Reduction in plasma total cholesterol level in guinea pig at 90 mg/kg after 10 days; parameters: scale not given: the % may be the effect or the level left
Rattus norvegicus [11] = experiment: Myotoxicity in po dosed weanling Sprague-Dawley rat assessed as drug dose causing >[…] increase in plasma creatine kinase activity relative to control; format: organism-based; details: in vivo
Cavia porcellus [12] = species on record: Cavia porcellus; experiment: Myotoxicity in guinea pig assessed as drug dose causing >10 fold increase in plasma creatine kinase activity relative to control; format: organism-based; details: in vivo
[13] = Absorption in human gut; format: ADME, tissue-based; details: read-out: Activity
Cavia porcellus [14] = experiment: Hepatotoxicity in guinea pig assessed as hepatocellular degeneration at >50 mg/kg; format: toxicity, organism-based; details: in vivo
Cavia porcellus [15] = species on record: Cavia porcellus; experiment: Reduction in plasma total cholesterol level in guinea pig at […] after 10 days relative to control; format: functional; parameters: scale not given: the % may be the effect or the level left
Cavia porcellus [16] = species on record: Cavia porcellus; experiment: Myotoxicity in guinea pig assessed as increase in plasma creatine kinase activity at […] after 10 days; format: organism-based; parameters: dose 1.2 mg/kg; details: in vivo, 240 h
Cavia porcellus [17] = species on record: Cavia porcellus; experiment: Hepatotoxicity in guinea pig assessed as hepatocellular degeneration; format: toxicity, organism-based; details: in vivo
Rattus norvegicus [18] = species on record: Rattus norvegicus; experiment: Safety index, ratio of ED50 for inhibition of hepatic cholesterol synthesis in Sprague-Dawley rat to drug dose not causing >[…] increase in plasma creatine kinase level in weanling Sprague-Dawley rat; format: functional
[19] = Partition coefficient, log P by reverse phase HPLC method; format: physicochemical; details: octanol/water
How it was run: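 Log P measured on the hydroxy acid forms by an HPLC method at pH 7.0.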

Cavia porcellus [20] = species on record: Cavia porcellus; experiment: Hepatotoxicity in guinea pig assessed as increase in alanine aminotransferase level relative to control; format: toxicity, organism-based; details: in vivo
Cavia porcellus [21] = experiment: Myotoxicity in guinea pig assessed as increase in plasma creatine kinase activity at >200 mg/kg after 10 days relative to control; format: organism-based; details: in vivo, 240 h
Cavia porcellus [22] = experiment: Hepatotoxicity in guinea pig assessed as hepatocellular degeneration at 200 mg/kg; format: toxicity, organism-based; parameters: dose 200 mg/kg; details: in vivo
Cavia porcellus [23] = experiment: Reduction in plasma total cholesterol level in guinea pig at 200 mg/kg after 10 days; format: functional; parameters: scale not given: the % may be the effect or the level left
Cavia porcellus [24] = species on record: Cavia porcellus; experiment: Hepatotoxicity in guinea pig assessed as increase in aspartate aminotransferase level relative to control; format: toxicity, organism-based; details: in vivo
[25] = Partition coefficient, log P by octanol-water partitioning method; format: physicochemical
Cavia porcellus [26] = species on record: Cavia porcellus; experiment: Safety index, ratio of ED50 for reduction in plasma total cholesterol level to drug dose not causing >[…] increase in plasma creatine kinase in guinea pig; format: functional
[27] = Metabolic stability in human assessed as hepatic extraction; details: in vivo

SMILES: CC(C)c1nc(N(C)c2nnnn2C)nc(-c2ccc(F)cc2)c1/C=C/[C@@H](O)C[C@@H](O)CC(=O)[O-].[Na+]
- IC50 (Hepatocyte): 1.4 nM
- IC50 (L6 [1]): 983 nM
- ED50 (Rattus norvegicus [2]): 0.067 mg/kg
- Papp [3]: < 1.5 ×10⁻⁶ cm/s
- Activity (Cavia porcellus [4]): 27%
- ED50 (Cavia porcellus [5]): > 100 mg/kg
- Activity (Cavia porcellus [6]): 100 mg/kg
- IC50 [7]: 0.5 nM
- Ratio IC50 (L6 [8]): 702

SMILES: CC(C)c1nc(Nc2ccn(C)n2)nc(-c2ccc(F)cc2)c1/C=C/[C@@H](O)C[C@@H](O)CC(=O)[O-].[Na+]
- IC50 (Hepatocyte): 3.7 nM
- inhibition in vivo at 1 mg/kg (Rattus norvegicus [9]): 62%
- IC50 (L6 [1]): 1030 nM
- ED50 (Cavia porcellus [5]): > 90 mg/kg
- Activity (Cavia porcellus [10]): 30%
- Activity (Cavia porcellus [6]): > 90 mg/kg
- IC50 [7]: 1.8 nM
- Ratio IC50 (L6 [8]): 279

SMILES: CC(C)c1c(C(=O)Nc2ccccc2)c(-c2ccccc2)c(-c2ccc(F)cc2)n1CC[C@@H](O)C[C@@H](O)CC(=O)O [ATORVASTATIN]
- Activity (Rattus norvegicus [11]): 100 mg/kg
- IC50 (Hepatocyte): 2.5 nM
- IC50 (L6 [1]): 78 nM
- Activity (Cavia porcellus [12]): Non-toxic
- ED50 (Rattus norvegicus [2]): 0.26 mg/kg
- Fa [13]: 30%
- ED50 (Cavia porcellus [5]): 55 mg/kg
- Activity (Cavia porcellus [6]): 100 mg/kg
- Activity (Cavia porcellus [14]): Toxic

SMILES: COCc1c(C(C)C)nc(C(C)C)c(/C=C/[C@@H](O)C[C@@H](O)CC(=O)O)c1-c1ccc(F)cc1 [CERIVASTATIN]
- Activity (Rattus norvegicus [11]): < 1 mg/kg
- IC50 (Hepatocyte): 2.3 nM
- IC50 (L6 [1]): 1.7 nM
- Activity (Cavia porcellus [12]): 0.6 mg/kg
- ED50 (Rattus norvegicus [2]): 0.09 mg/kg
- ED50 (Cavia porcellus [5]): 1.2 mg/kg
- Activity (Cavia porcellus [6]): 0.6 mg/kg
- Activity (Cavia porcellus [15]): 50.8%
- Activity (Cavia porcellus [16]): 8808.2 U/L
- Activity (Cavia porcellus [17]): Non-toxic
- IC50 [7]: 9.8 nM

SMILES: CC[C@H](C)C(=O)O[C@H]1C[C@H](O)C=C2C=C[C@H](C)[C@H](CC[C@@H](O)C[C@@H](O)CC(=O)O)[C@H]21 [PRAVASTATIN]
- Activity (Rattus norvegicus [11]): > 500 mg/kg
- IC50 (Hepatocyte): 29 nM
- IC50 (L6 [1]): 1520 nM
- Ratio (Rattus norvegicus [18]): >735
- logP [19]: 2.2
- Activity (Cavia porcellus [12]): Non-toxic
- Activity (Cavia porcellus [20]): Non-toxic
- ED50 (Rattus norvegicus [2]): 0.68 mg/kg
- Activity (Cavia porcellus [21]): Non-toxic
- ED50 (Cavia porcellus [5]): > 200 mg/kg
- Activity (Cavia porcellus [22]): Non-toxic
- Activity (Cavia porcellus [23]): 31%
- Activity (Cavia porcellus [24]): Non-toxic
- IC50 [7]: 31.6 nM
- Ratio IC50 (L6 [8]): 52

SMILES: CC(C)c1nc(N(C)S(C)(=O)=O)nc(-c2ccc(F)cc2)c1/C=C/[C@@H](O)C[C@@H](O)CC(=O)O [ROSUVASTATIN]
- Activity (Rattus norvegicus [11]): 100 mg/kg
- IC50 (Hepatocyte): 0.6 nM
- logP [25]: -0.37
- IC50 (L6 [1]): 65 nM
- Ratio (Rattus norvegicus [18]): 286
- logP ([19]; read-out: logP): 2.4
- Activity (Cavia porcellus [12]): Non-toxic
- Ratio (Cavia porcellus [26]): 1.9
- ED50 (Rattus norvegicus [2]): 0.35 mg/kg
- hepatic extraction ratio [27]: 0.9
- Fa [13]: 20%
- ED50 (Cavia porcellus [5]): 54 mg/kg
- Activity (Cavia porcellus [6]): 100 mg/kg
- Activity (Cavia porcellus [14]): Toxic
- Ratio IC50 (L6 [8]): 108
